Experimental data of several laboratories.
Compare with care: the assays were run in different laboratories.
Target: Ephrin type-A receptor 8 (EPHA8, Homo sapiens, UniProt P29322)
One construct used (P29322 1-1005): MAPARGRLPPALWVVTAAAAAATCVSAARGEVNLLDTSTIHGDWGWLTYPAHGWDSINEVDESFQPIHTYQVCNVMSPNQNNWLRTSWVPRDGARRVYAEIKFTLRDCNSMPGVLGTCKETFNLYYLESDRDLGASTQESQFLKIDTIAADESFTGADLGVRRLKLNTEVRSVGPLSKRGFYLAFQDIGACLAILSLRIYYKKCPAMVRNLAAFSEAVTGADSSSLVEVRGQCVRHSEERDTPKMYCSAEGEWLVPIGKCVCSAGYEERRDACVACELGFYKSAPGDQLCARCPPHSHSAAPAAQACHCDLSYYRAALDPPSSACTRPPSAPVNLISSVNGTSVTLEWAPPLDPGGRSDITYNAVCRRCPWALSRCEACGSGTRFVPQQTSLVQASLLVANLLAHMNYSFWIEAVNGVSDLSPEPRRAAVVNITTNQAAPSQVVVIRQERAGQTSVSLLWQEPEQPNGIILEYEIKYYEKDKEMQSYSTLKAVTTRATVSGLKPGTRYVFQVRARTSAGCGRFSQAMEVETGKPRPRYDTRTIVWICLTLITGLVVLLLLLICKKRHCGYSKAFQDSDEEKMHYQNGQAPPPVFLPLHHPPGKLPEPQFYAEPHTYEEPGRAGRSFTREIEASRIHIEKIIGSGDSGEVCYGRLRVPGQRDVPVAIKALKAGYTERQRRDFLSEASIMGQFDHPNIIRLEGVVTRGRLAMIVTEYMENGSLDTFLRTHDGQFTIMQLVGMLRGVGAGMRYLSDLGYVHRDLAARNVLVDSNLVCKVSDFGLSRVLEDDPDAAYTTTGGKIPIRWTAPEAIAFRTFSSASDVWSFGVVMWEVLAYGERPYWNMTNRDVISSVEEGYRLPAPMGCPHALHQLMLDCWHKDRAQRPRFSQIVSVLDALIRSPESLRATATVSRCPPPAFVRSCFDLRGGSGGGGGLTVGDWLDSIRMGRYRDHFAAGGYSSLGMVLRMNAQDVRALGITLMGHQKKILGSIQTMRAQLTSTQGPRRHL

With `C[C@@H]1CN(c2cc(-c3n[nH]c4ccc(OC5(C)CC5)cc34)ncn2)C[C@H](C)O1` the remaining binding was 82% (cell-free assay; competition with immobilised ligand; 0.1 µM).
`COc1ncc2cc3ccccc3nc2c1C#N` gave a remaining binding of 94% (cell-free assay; competition with immobilised ligand; 5 µM).
`O=C(Nc1c[nH]nc1C(=O)NC1CCNCC1)c1cc(F)cc(F)c1` has a remaining binding of 100% (binding; competition with immobilised ligand; 1 µM).
With `N[C@@H]1CCN(c2nccc(-c3cnn4ncccc34)n2)C1` the remaining binding was 100% (binding; 1 µM).
With `Cc1noc([C@H]2C[C@@H](c3ccc(C(F)(F)F)cc3)CN(C(=O)N3CCS(=O)(=O)C3)C2)n1` the remaining binding was 100% (cell-free assay; competition with immobilised ligand; 1 µM).
The remaining binding of `O=C(c1ccc(Nc2ncc(Cl)c(-c3cc4ccccc4s3)n2)cc1)N1CCC(N2CCCC2)CC1` is reported as 83% (binding; competition with immobilised ligand; 1 µM).
`COc1cc(-c2cn(C3CCc4c(F)cccc4N(CC(F)(F)F)C3=O)nn2)ccc1-n1cnc(C)c1` (centres unmarked) gave a remaining binding of 100% (cell-free assay; competition with immobilised ligand; 1 µM).
`Cc1cnn2ncc(-c3ccnc(N(C)C)n3)c2c1` has a remaining binding of 99% (binding; 1 µM).
`NS(=O)(=O)c1cc(NC(=O)C2(c3ccccc3Cl)CC2)ccc1Oc1cccc(Cl)c1` gave a remaining binding of 80% (cell-free assay; competition with immobilised ligand; 1 µM).
`C[C@@H](c1ccc(-n2cnc3c(N)ncnc32)cc1)N1CCc2nn(C)c(Cc3ccccc3)c2C1=O` has a remaining binding of 63% (binding; competition with immobilised ligand; 0.1 µM).
For `CC1=C(C#N)C(c2ccc3c(c2)c(NC(=O)c2ccccc2C)nn3C)C(C#N)=C(C)N1`, the remaining binding was 100% (cell-free assay; competition with immobilised ligand; 1 µM).
`COc1cnc(Nc2cccc(S(N)(=O)=O)c2)nc1N1CCN(c2ccccc2)CC1` has a remaining binding of 96% (binding; competition with immobilised ligand; 1 µM).
`O=c1nc(-c2ccccn2)sc2ccccc12` has a remaining binding of 78% (cell-free assay; competition with immobilised ligand; 1 µM).
The remaining binding of `O=C(c1ccc(Nc2nccc(-c3cc4ccccc4s3)n2)cc1)N1CCC(N2CCCC2)CC1` is reported as 100% (binding; competition with immobilised ligand; 1 µM).
`c1cnn2ncc(-c3ccnc(N4CCC45COC5)n3)c2c1` gave a remaining binding of 89% (binding; 1 µM).
With `O=C(c1ccc(Nc2ncc(Cl)c(-c3ccc(Cl)s3)n2)cc1)N1CCC(N2CCCC2)CC1` the remaining binding was 91% (binding; competition with immobilised ligand; 1 µM).
With `CN(C)c1nccc(-c2cnn3ncccc23)n1` the remaining binding was 100% (binding; 1 µM).
`CNC(=O)[C@@H]1CC[C@@H](n2c(-c3ccc4cnccc4c3)nc3ccc(C(=O)NCc4cccc(C(N)=O)c4)cc32)C1` gave a remaining binding of 91% (binding; competition with immobilised ligand; 1 µM).
`COc1ccnn2ncc(-c3ccnc(N(C)C)n3)c12` has a remaining binding of 100% (binding; 1 µM).
With `FC(F)(F)Oc1cccc(-c2cnc3ccc(-c4ccncc4)nn23)c1` the remaining binding was 91% (cell-free assay; competition with immobilised ligand; 5 µM).
